# From ChEMBL document CHEMBL4613292, “5,6-Dihydroxypyrimidine Scaffold to Target HIV-1 Nucleocapsid Protein” (ACS Med Chem Lett, 2020)
# Active and inactive are the calls of the source. No cut-off for these calls is given here.
# Assays:
# [1] = (§1) Inhibition of HIV1 Nucleocapsid protein (11 to 55 residues) assessed as reduction in NC-induced cTAR DNA destabilization by measuring intrinsic fluorescence using Alexa488-5'-cTAR-3'-Dabcyl oligonucleotide as substrate at 20 degree C incubated for 15 mins by fluorescence assay; design: species or system Human immunodeficiency virus 1
# In short: (§2)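 Fluorescence NC-inhibition assay following destabilisation of cTAR DNA, the complement of the HIV-1 transactivation response element, dual-labelled with Alexa488 dye and Dabcyl quencher. NC protein at 1 μM, so the lowest measurable IC50 is 0.5 μM.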
# [2] = tested on: Human immunodeficiency virus 1; assay: (§3) Antiviral activity against wild-type HIV1 NL4-3 infected in human TZM-bl cells infected with supernatants from virus-infected human MT2 cells treated with compound for 48 to 72 hrs assessed as reduction in viral replication after 2 days by bright Glo-luciferase reporter gene assay based BiCycle assay; format: functional, organism-based; details: Human immunodeficiency virus 1, NL4-3, TZM
# In short: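 Two-round cell assay over the full replication cycle: MT-2 T cells are infected with wild-type reference strain NL4-3 in the first round, and reporter TZM-bl cells are infected in the second round. Values are given as mean ± deviation.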
# [3] = Cytotoxicity against human HeLa cells assessed as reduction in cell viability; format: cell-based
# [4] = as §3, with “Selectivity index, ratio of CC50 for human HeLa cells assessed as reduction in cell viability to EC50 for” for “Antiviral activity against”; format: toxicity; details: read-out: Ratio CC50/EC50
# In short: (§4)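 Selectivity index is CC50 from the respective cytotoxicity assay (HeLa or PBMC) divided by EC50 from the two-round MT-2/TZM-bl NL4-3 assay.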
# [5] = Cytotoxicity against phytohemagglutinin and interleukin-2-stimulated human PBMC cells assessed as reduction in cell viability measured after 7 days by MTS assay; format: cell-based
# [6] = as §3, with “Selectivity index, ratio of CC50 for human PBMC cells stimulated with phytohemagglutinin and interleukin-2 assessed as reduction in cell viability measured after 7 days by MTS assay to EC50 for” for “Antiviral activity against”; format: toxicity; details: read-out: Ratio CC50/EC50; in short: as §4
# [7] = tested on: Human immunodeficiency virus 1; assay: as §1; in short: as §2
# [8] = tested on: Human immunodeficiency virus 1; assay: Antiviral activity against PI-resistant HIV1 11808; format: functional, organism-based; details: Human immunodeficiency virus 1, 11808
# [9] = tested on: Human immunodeficiency virus 1; assay: Antiviral activity against NRTI-resistant HIV1 7401; format: functional, organism-based; details: Human immunodeficiency virus 1, 7401
# [10] = tested on: Human immunodeficiency virus 1; assay: Antiviral activity against NNRTI-resistant HIV1 12231; format: functional, organism-based; details: Human immunodeficiency virus 1, 12231
# [11] = tested on: Human immunodeficiency virus 1; assay: Antiviral activity against INI-resistant HIV1 11845; format: functional, organism-based; details: Human immunodeficiency virus 1, 11845
# [12] = tested on: Human immunodeficiency virus 1; assay: as §1, with “Ratio” for “Inhibition”, “of IC50 for PI-resistant HIV1 11808 Nucleocapsid protein (11 to 55 residues) using Alexa488-5'-cTAR-3'-Dabcyl oligonucleotide as substrate to IC50 for” for “of”
# [13] = tested on: Human immunodeficiency virus 1; assay: as §1, with “Ratio” for “Inhibition”, “of IC50 for NRTI-resistant HIV1 7401 Nucleocapsid protein (11 to 55 residues) using Alexa488-5'-cTAR-3'-Dabcyl oligonucleotide as substrate to IC50 for” for “of”
# [14] = tested on: Human immunodeficiency virus 1; assay: as §1, with “Ratio” for “Inhibition”, “of IC50 for NNRTI-resistant HIV1 12231 Nucleocapsid protein (11 to 55 residues) using Alexa488-5'-cTAR-3'-Dabcyl oligonucleotide as substrate to IC50 for” for “of”
# [15] = tested on: Human immunodeficiency virus 1; assay: as §1, with “Ratio” for “Inhibition”, “of IC50 for INI-resistant HIV1 11845 Nucleocapsid protein (11 to 55 residues) using Alexa488-5'-cTAR-3'-Dabcyl oligonucleotide as substrate to IC50 for” for “of”
# [16] = Half life in mouse plasma at 3 uM by LC-MS/MS analysis; format: ADME, cell-free
# [17] = Half life in mouse hepatocytes at 3 uM by LC-MS/MS analysis; format: ADME, cell-based, Hepatocyte
# [18] = Half life in human hepatocytes at 3 uM by LC-MS/MS analysis; format: ADME, cell-based, Hepatocyte
# [19] = biological target: Voltage-gated inwardly rectifying potassium channel KCNH2 (Homo sapiens, UniProt Q12809); assay: Displacement of Tracer Red from human ERG measured after 4 hrs by fluorescence polarization assay
# Voltage-gated inwardly rectifying potassium channel KCNH2, sequence (Q12809 whole entry): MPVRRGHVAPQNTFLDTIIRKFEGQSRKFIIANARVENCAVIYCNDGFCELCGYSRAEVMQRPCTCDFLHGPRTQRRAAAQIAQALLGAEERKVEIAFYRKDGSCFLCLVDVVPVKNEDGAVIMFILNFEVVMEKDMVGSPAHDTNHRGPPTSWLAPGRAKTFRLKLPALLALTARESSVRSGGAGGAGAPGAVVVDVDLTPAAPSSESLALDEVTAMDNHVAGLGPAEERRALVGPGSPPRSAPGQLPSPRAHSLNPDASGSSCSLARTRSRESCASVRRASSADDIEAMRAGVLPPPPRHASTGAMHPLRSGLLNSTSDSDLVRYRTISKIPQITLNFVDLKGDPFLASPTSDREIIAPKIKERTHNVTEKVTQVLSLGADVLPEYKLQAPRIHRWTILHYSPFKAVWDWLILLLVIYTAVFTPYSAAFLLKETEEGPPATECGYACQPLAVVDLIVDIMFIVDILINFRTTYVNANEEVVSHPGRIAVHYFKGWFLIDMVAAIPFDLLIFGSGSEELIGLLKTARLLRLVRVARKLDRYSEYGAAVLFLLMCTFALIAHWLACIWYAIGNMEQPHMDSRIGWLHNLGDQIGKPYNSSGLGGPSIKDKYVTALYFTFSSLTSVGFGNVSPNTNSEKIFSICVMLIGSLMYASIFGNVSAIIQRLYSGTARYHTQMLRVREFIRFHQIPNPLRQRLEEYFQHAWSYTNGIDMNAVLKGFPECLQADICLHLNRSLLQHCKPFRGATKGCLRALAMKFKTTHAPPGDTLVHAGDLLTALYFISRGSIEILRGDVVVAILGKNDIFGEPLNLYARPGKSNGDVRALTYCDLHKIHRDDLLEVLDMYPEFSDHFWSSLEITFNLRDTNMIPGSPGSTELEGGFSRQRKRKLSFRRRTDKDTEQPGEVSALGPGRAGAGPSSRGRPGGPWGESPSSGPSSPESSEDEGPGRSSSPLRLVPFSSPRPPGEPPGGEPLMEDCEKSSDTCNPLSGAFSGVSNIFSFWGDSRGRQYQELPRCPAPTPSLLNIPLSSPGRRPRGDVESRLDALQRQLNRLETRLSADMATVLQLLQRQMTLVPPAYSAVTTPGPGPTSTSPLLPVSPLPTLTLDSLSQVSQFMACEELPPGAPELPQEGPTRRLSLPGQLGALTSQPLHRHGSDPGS
# Cytochrome P450 1A2 = biological target: T1, Cytochrome P450 1A2 (Homo sapiens, UniProt P05177); assay: Inhibition of human microsomal CYP1A2 expressed in baculovirus infected insect cells using luciferin-1A2 as substrate preincubated with enzyme-substrate mixture for 30 mins followed by further incubation with NADPH for 30 mins by CYP450 luciferase Glo assay; format: ADME
# T1 sequence (P05177 whole entry): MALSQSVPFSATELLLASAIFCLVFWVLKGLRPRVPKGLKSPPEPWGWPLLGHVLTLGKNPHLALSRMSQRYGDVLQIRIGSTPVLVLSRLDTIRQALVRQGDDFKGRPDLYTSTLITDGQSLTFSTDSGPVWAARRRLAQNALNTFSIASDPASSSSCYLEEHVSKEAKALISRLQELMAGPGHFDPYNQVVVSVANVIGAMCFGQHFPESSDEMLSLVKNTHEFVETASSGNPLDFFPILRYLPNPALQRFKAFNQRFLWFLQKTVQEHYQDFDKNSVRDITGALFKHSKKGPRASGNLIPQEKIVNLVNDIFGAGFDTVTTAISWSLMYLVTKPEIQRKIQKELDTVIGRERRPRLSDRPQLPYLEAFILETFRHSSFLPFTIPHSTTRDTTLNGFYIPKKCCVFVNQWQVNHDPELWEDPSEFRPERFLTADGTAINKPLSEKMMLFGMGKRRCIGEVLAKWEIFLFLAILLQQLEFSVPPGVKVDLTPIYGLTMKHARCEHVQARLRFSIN
# Cytochrome P450 2D6 = Cytochrome P450 2D6 (Homo sapiens, UniProt P10635); assay: Inhibition of human microsomal CYP2D6 expressed in baculovirus infected insect cells using luciferin-ME as substrate preincubated with enzyme/substrate mixture for 30 mins followed by further incubation with NADPH for 30 mins by CYP450 luciferase Glo assay; format: ADME
# Cytochrome P450 2D6, sequence (P10635 whole entry): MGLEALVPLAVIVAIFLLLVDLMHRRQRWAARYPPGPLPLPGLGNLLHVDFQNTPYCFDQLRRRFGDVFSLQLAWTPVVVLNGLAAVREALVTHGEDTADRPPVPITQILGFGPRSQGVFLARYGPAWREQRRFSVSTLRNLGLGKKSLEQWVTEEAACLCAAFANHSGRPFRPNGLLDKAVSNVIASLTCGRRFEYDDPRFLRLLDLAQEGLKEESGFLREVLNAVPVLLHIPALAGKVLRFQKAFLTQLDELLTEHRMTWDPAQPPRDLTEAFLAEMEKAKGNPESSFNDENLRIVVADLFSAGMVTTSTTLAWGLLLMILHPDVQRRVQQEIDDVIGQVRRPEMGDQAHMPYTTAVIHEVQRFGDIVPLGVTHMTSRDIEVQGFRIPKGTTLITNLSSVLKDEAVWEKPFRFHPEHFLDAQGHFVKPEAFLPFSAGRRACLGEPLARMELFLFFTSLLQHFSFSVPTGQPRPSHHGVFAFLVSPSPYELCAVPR
# Cytochrome P450 3A4 = Cytochrome P450 3A4 (Homo sapiens, UniProt P08684); assay: Inhibition of human microsomal CYP3A4 expressed in baculovirus infected insect cells using luciferin-IPA as substrate preincubated with enzyme/substrate mixture for 30 mins followed by further incubation with NADPH for 30 mins by CYP450 luciferase Glo assay; format: ADME
# Cytochrome P450 3A4, sequence (P08684 whole entry): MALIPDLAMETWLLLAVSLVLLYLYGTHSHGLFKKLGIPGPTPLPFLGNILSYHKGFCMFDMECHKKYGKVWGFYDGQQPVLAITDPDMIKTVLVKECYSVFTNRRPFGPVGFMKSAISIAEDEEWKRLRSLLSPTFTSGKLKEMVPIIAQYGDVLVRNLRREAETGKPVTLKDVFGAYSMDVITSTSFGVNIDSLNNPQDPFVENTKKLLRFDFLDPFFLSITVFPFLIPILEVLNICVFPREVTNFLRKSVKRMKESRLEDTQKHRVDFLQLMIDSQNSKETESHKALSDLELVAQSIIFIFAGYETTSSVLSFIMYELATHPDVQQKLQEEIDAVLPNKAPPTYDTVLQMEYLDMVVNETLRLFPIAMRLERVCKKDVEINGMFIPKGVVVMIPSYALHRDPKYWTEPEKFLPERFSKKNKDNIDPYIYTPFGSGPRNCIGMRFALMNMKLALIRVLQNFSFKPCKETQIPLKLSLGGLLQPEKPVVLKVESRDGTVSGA
# [20] = Half life in C57BL/6 mouse at 2 mg/kg, iv or 5 mg/kg, po administered as single dose measured up to 24 hrs by LC-MS/MS analysis; format: ADME, organism-based; details: in vivo
# [21] = Volume of distribution at steady state in C57BL/6 mouse at 2 mg/kg, iv or 5 mg/kg, po administered as single dose measured up to 24 hrs by LC-MS/MS analysis; format: ADME, organism-based; details: in vivo, read-out: Vdss
# [22] = Clearance in C57BL/6 mouse at 2 mg/kg, iv or 5 mg/kg, po administered as single dose measured up to 24 hrs by LC-MS/MS analysis; format: ADME, organism-based; details: in vivo
# [23] = Oral bioavailability in C57BL/6 mouse at 5 mg/kg administered as single dose measured up to 24 hrs by LC-MS/MS analysis; format: ADME, organism-based; details: in vivo
# In short: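 C57BL/6 mice were dosed 5 mg/kg orally, with a 2 mg/kg iv reference arm. Plasma was sampled at eight time points up to 24 h.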
# [24] = biological target: Human immunodeficiency virus type 1 integrase (Human immunodeficiency virus 1) (UniProt Q7ZJM1); assay: Inhibition of wild type recombinant HIV1 His6-tagged integrase expressed in Escherichia coli BL21 using 18 nucleotide 3'-biotin labeled DNA acceptor as substrate upto 10 uM preincubated for 1 hr followed by substrate addition and further incubated for 90 mins in presence of recombinant LEDGF/p75 by HTRF assay
# Human immunodeficiency virus type 1 integrase (Human immunodeficiency virus 1), sequence (Q7ZJM1 as listed by the source): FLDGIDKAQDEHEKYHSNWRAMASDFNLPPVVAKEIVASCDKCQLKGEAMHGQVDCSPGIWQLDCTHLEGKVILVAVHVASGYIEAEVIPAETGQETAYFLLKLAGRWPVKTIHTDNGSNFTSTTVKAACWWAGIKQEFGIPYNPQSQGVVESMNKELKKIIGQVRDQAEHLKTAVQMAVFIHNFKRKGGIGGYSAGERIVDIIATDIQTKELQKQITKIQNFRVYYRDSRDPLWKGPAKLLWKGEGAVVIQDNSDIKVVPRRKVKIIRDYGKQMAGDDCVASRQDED
compound,measurement,setting,value
CC(Cc1ccc(O)c(O)c1)C(C)Cc1ccc(O)c(O)c1 (stereo not drawn) [NORDIHYDROGUAIARETIC ACID],IC50,[1]; read-out: IC50,26 µM
Cc1cccc(-c2nc(O)c(O)c(C(=O)N[C@H](C)C3CCCCC3)n2)n1,IC50,[1]; read-out: IC50,20 µM
O=C(NCCC1CCCCC1)c1nc(-c2ccccn2)nc(O)c1O,IC50,[1]; read-out: IC50,38 µM
same,EC50,[2],2.3 µM
same,CC50,[3],4.2 µM
same,selectivity ratio,[4],2
same,CC50 at 168 h,[5],11 µM
same,selectivity ratio at 7 days,[6],5
C[C@@H](NC(=O)c1nc(-c2ncccc2C(F)(F)F)nc(O)c1O)C1CCCCC1,IC35,[7],20 µM
Cc1cccnc1-c1nc(O)c(O)c(C(=O)N[C@H](C)C2CCCCC2)n1,IC50,[1]; read-out: IC50,21 µM
C[C@H](NC(=O)c1nc(-c2ccccn2)nc(O)c1O)C1CCCCC1,IC50,[1]; read-out: IC50,47 µM
same,EC50,[2],0.2 µM
same,CC50,[3],0.6 µM
same,selectivity ratio,[4],3
same,CC50 at 168 h,[5],2.4 µM
same,selectivity ratio at 7 days,[6],12
CC(C)(C)c1nc(O)c(O)c(C(=O)NCC2CCCCC2)n1,IC50,[1],Not Active
O=C(NCC1CCCCC1)c1nc(CCc2ccccc2)nc(O)c1O,IC50,[1],Not Active
C[C@@H](NC(=O)c1nc(-c2nccc3ccccc23)nc(O)c1O)C1CCCCC1,IC50,[1]; read-out: IC50,4 µM
same,EC50,[2],0.1 µM
same,CC50,[3],2.1 µM
same,selectivity ratio,[4],21
same,CC50 at 168 h,[5],5 µM
same,selectivity ratio at 7 days,[6],50
same,EC50,[8],0.16 µM
same,EC50,[9],0.13 µM
same,EC50,[10],0.21 µM
same,EC50,[11],0.09 µM
same,Ratio IC50,[12],1.6
same,Ratio IC50,[13],1.3
same,Ratio IC50,[14],2
same,Ratio IC50,[15],0.9
same,half-life at 3 µM,[16],3.7 h
same,half-life at 3 µM,[17],1.7 h
same,half-life at 3 µM,[18],2.6 h
same,IC50,[19],> 30 µM
same,IC50,Cytochrome P450 1A2,> 30 µM
same,IC50,Cytochrome P450 2D6,> 30 µM
same,IC50,Cytochrome P450 3A4,> 30 µM
same,half-life,[20],1.1 h
same,Vd,[21],0.8 L/kg
same,clearance,[22],30.2 mL/min/kg
same,bioavailability,[23],26%
same,inhibition,[24],inactive
O=C(NCC1CCCCC1)c1nc(-c2cccnc2)nc(O)c1O,IC50,[1],Not Active
C[C@@H](NC(=O)c1nc(-c2cccc(C(F)(F)F)n2)nc(O)c1O)C1CCCCC1,IC35,[7],20 µM
CC(Cc1nc(-c2ccc(O)c(O)c2)cs1)n1cc(Cl)cn1 (stereo not drawn),IC50,[1]; read-out: IC50,110 µM
CN(CC1CCCCC1)C(=O)c1nc(-c2ccccn2)nc(O)c1O,IC50,[1],Not Active
